Laboratory results taken from ChEMBL document CHEMBL2062389, “Novel Cyclopropyl-Indole Derivatives as HIV Non-Nucleoside Reverse Transcriptase Inhibitors” (ACS Med Chem Lett, 2012).

Columns and labels:
[1] = Cytotoxicity against human 293T cells after 48 hrs by colorimetric analysis; format: cell-based; conditions: HEK-293T cells
[2] = test system: Human immunodeficiency virus 1; experiment: Antiviral activity against Human immunodeficiency virus 1 infected in human 293T cells assessed as inhibition of viral replication after 48 hrs by luminescence analysis; format: functional, organism-based; conditions: Human immunodeficiency virus 1, HEK-293T
Outline: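 Single-cycle, nonreplicative phenotypic assay against wild-type HIV-1, using virus-like particles made with an HIV-1 retroviral vector system. Compounds incubated with 293T cells and VLPs for 48 h. Inhibition quantified by luminescence and reported as IC50 (μM).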

IC50 [2] [µM]	Compound	CC50 at 48 h [1] [µM]
8.25	OCc1[nH]c2ccc(Cl)cc2c1C1(c2ccccc2)CC1	34.1
0.085	CCOC(=O)c1[nH]c2ccc(Cl)cc2c1C1(c2ccccc2)CC1	30.3
0.121	NC(=O)c1[nH]c2ccc(Cl)cc2c1C1(c2cccs2)CC1	25.6
0.065	CCOC(=O)c1[nH]c2ccc(Cl)cc2c1C1(c2cccs2)CC1	67.1
0.096	NC(=O)c1[nH]c2ccc(Cl)cc2c1C1(c2ccccc2)CC1	14.2
28.5	O=C(O)c1[nH]c2ccc(Cl)cc2c1C1(c2ccccc2)CC1	92.3
0.066	CCOC(=O)c1[nH]c2ccc(Br)cc2c1C1(c2ccccc2)CC1	24.5
14.4	OCc1[nH]c2ccc(Cl)cc2c1C1(c2cccs2)CC1	36.6
2.25	CCOC(=O)c1[nH]c2ccc(Cl)cc2c1C1(C)CC1	44.3
48.2	O=C(O)c1[nH]c2ccc(Cl)cc2c1C1(c2cccs2)CC1	140

Compound	IC50 [2] [µM]	CC50 at 48 h [1] [µM]
Cc1ccnc2c1NC(=O)c1cccnc1N2C1CC1 [NEVIRAPINE]	0.087	–
